# Measured values published in article PMC11615718 (RSC Advances, 2024).
# Where “and” joins values, the source holds several entries; their conditions need not be identical. Equal entries are not always repeated. Where two headings read alike, the source gives them in different places.
# Experiments:
# [1] = up to 30 mg kg^−1 i.p., mice; cited from earlier work
# [2] = test system: small-conductance Ca2+-activated KCa2 channels; settings: cited from earlier work
# [3] = experimental mice; cited from earlier work
# [4] = up to 30 mg kg^−1 i.p., Sprague-Dawley rats; cited from earlier work
# [5] = 14-day i.p. tolerability in mice; assay type: in vivo, C57BL/6 mice; settings: 30 mg kg^−1 i.p. daily for 14 days, female C57BL/6
# Summary of the method: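 Female C57BL/6 mice (6–7 weeks old, n = 6 per group) got test compound at 6 mg mL−1 in 3% DMSO + 97% peanut oil. The preparation was thawed, heated to ~60 °C and cooled before dosing. Dose was ~100 μL i.p. (30 mg kg−1) once daily for 14 days; vehicle-injected controls. Body weight was taken every 2–4 days. At day 14, serum AST was measured by colorimetric kit, and organs were paraffin-embedded and H&E-stained.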
# [6] = Solubility in DMSO by UV-Vis spectrophotometry; assay type: physicochemical
# Summary of the method: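 Excess test compound (50 mg) was shaken in 500 μL DMSO at 1000 rpm for 24 h, then filtered through 0.22 μm and diluted 100-fold in DMSO. Concentration came from absorbance at the peak, read against a blank-corrected calibration curve at 345 nm. Standards were serial dilutions in DMSO from 0.5 to 0.007 mg mL−1.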
# KCa3.1 channel = KCa3.1 channel (Homo sapiens, UniProt O15554+P0DP23); experiment: QPatch-HTX patch-clamp, KCa3.1 activation; assay type: cell-based
# Chain of KCa3.1 channel (O15554 whole entry, one chain of several): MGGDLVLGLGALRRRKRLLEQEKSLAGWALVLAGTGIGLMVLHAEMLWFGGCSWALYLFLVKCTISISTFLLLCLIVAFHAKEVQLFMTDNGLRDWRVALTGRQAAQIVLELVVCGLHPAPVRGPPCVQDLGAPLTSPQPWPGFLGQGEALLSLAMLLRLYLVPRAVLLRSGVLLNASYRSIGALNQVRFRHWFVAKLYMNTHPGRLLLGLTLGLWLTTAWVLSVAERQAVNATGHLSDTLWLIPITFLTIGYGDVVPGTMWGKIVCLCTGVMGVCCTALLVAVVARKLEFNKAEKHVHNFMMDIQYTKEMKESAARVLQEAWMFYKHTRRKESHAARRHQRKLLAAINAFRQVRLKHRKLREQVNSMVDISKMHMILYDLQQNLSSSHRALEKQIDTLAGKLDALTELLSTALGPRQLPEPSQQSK
# Summary of the method: (§1)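 Automated whole-cell patch clamp on a QPatch-HTX. Test compound came from 10 mM DMSO stocks, diluted in fixed ratios into each channel's own extracellular solution, over 300 nM to 30 μM. Each current slope was the mean of five measurements at the end of each liquid period. Activation was normalised per cell to a saturating 30 μM activator applied before washout; otherwise currents were normalised to the last vehicle period. Hill fit used ≥3 cells.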
# [7] = Tissue biodistribution by LC-MS after 14-day dosing; assay type: in vivo, C57BL/6 mice; settings: female, C57BL/6, mouse, ip, 30 mg kg^−1
# Summary of the method: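 After 14 days of daily i.p. dosing (30 mg kg−1 in 3% DMSO/97% peanut oil), brain, kidney and liver were harvested at termination. Pre-weighed organs were homogenised in methanol:dichloromethane (1:1), held 30 min at 4 °C and spun 10 min at 14000 rpm, 4 °C. LC-MS used a C18 column at 40 °C and 0.3 mL min−1, with a water/acetonitrile (0.1% formic acid) gradient from 20% to 95% B over a 10 min run.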
# [8] = Plasma pharmacokinetics after single i.p. dose; assay type: in vivo, BALB/c mice; settings: 30 mg kg^−1 i.p.
# Summary of the method: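 Female BALB/c mice (7–9 weeks old, n = 4 per time point) received a single i.p. dose of 30 mg kg−1 in 3% DMSO + 97% peanut oil. Blood was taken at 0, 0.25, 0.5, 1, 2, 4, 8 and 24 h. Plasma (20 μL) was mixed with 60 μL methanol:dichloromethane (1:1), then test compound was quantified by LC-MS on a C18 column with a water/acetonitrile (0.1% formic acid) gradient.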
# KCa2.2 = KCa2.2 (Rattus norvegicus, UniProt P70604); experiment: QPatch-HTX patch-clamp, KCa2.2; assay type: cell-based
# Chain of KCa2.2 (P70604 whole entry): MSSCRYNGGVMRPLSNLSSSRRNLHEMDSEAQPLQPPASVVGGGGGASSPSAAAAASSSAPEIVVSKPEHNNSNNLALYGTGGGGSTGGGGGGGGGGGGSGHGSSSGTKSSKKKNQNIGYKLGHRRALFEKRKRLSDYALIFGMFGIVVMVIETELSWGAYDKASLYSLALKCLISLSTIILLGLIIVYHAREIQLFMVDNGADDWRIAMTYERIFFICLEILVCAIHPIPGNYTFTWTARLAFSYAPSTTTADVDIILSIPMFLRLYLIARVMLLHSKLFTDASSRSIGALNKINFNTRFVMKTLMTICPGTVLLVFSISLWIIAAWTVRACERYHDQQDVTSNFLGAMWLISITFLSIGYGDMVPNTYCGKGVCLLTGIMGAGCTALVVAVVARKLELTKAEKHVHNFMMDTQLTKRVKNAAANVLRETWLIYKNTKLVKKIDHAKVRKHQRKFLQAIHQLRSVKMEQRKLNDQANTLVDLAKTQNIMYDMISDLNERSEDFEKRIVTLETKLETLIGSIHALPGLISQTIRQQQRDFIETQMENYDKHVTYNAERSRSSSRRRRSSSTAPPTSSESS
# Summary of the method: as §1
# KCa2.3 = KCa2.3 (Homo sapiens, UniProt Q9UGI6); experiment: QPatch-HTX patch-clamp, KCa2.3; assay type: cell-based
# Chain of KCa2.3 (Q9UGI6 whole entry): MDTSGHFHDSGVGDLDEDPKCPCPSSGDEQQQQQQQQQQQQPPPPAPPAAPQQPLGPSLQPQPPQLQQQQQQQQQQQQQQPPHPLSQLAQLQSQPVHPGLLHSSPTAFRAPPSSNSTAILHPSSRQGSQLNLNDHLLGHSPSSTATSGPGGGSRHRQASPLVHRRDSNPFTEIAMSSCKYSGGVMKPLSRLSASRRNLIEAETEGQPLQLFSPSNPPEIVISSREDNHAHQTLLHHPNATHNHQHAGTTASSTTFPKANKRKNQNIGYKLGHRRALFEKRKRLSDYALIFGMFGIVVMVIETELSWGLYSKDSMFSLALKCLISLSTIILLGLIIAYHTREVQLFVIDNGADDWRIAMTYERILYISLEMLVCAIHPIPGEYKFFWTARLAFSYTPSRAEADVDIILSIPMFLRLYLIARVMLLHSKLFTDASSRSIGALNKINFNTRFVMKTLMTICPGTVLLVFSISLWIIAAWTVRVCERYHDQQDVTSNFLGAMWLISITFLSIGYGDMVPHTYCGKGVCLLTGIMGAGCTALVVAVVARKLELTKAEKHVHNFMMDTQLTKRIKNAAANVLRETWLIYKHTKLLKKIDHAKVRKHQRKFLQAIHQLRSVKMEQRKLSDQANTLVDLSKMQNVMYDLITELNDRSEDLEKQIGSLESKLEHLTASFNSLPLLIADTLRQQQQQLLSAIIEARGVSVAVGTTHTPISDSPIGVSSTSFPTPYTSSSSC
# Summary of the method: as §1
solubility at 24 h [6],EC50 (KCa3.1 channel),concentration at 14 days ([7]; kidney),concentration at 14 days ([7]; liver),Cmax relative to EC50 for KCa3.1 activation ([8]; at 15 min),"MRTlast ([8]; female BALB/c mice, plasma)","circulating half-life (t1/2) ([8]; female BALB/c mice, plasma)","Cmax ([8]; female, BALB/c, mouse, plasma, ip, 30 mg/kg, peak plasma concentration (Cmax), female BALB/c mice, at 15 min)",EC50 (KCa2.2),EC50 (KCa2.3),Structure (SMILES),Tolerability [1],Selectivity for KCa3.1 over KCa2 channels [2],Effect on blood pressure [3],Tolerability [4],Change in serum aspartate aminotransferase (AST) vs vehicle [5],Mouse body weight loss vs vehicle [5]
,,,,,,,,,,"Nc1nc2c(ccc3ccccc32)s1 [SKA-31, Naphtho[1,2-d]thiazol-2-ylamine]",well-tolerated,lacked selectivity,lowered blood pressure,well-tolerated,,
40600 µg/mL and 189000 µM,1.9 µM,60.7 ng/g,22.5 ng/g,about 15 times,4.82 h,2.84 h,6290 ng/mL and 29.2 µM,,,"Cc1cc2sc(N)nc2c2cccnc12 [SKA-346, 5-methyl-[1,3]thiazolo[4,5-f]quinolin-2-amine]",,,,,did not cause any significant change,no significant mouse body weight loss
,1.7 µM,,,,,,,11.9 µM,29.3 µM,"Nc1nc2c(cc(C(F)(F)F)c3ncccc32)s1 [NKV-104, 5-(trifluoromethyl)thiazolo[4,5-f]quinolin-2-amine]",,,,,,
